The source made the active and inactive calls. The calls are words filed in the database; no cut-off is given here.
Columns and labels:
[1] = Cytotoxicity against human HeLa cells incubated for 8 days by cellTiter-Glo assay; type: cell-based
How it was run: (§1)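 Cells (1×10^5/well) on collagen I-coated wells, first kept 8 days in recommended medium without drug, then exposed to compound for 8 days with refeeding every other day. Viability read by CellTiter-Glo luminescence; CC50 derived by curve fitting.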

[2] = Cytotoxicity against human HuH7 cells incubated for 8 days by cellTiter-Glo assay; type: cell-based, Huh-7; how it was run: as §1
[3] = Selectivity index, ratio of CC50 for human HuH7 cells infected with HCV con1 subgenomic replicon to EC50 for HCV con1 subgenomic replicon; type: toxicity; conditions: read-out: Ratio CC50/EC50
How it was run: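 Ratio of CC50 (CellTiter-Blue viability after 3 days) to EC50 (HCV RNA by QRT-PCR). Both were measured in Huh-7 Con1 subgenomic replicon cells in DMEM with 2% FBS and 0.5% DMSO at 37 °C.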

[4] = Cytotoxicity against human MT4 cells incubated for 8 days by cellTiter-Glo assay; type: cell-based; how it was run: as §1
[5] = Cytotoxicity against human A549 cells incubated for 8 days by cellTiter-Glo assay; type: cell-based; how it was run: as §1
[6] = Cytotoxicity against human HepG2 cells incubated for 8 days by cellTiter-Glo assay; type: cell-based; how it was run: as §1
Hepatitis C virus = test: Antiviral activity against HCV con1 subgenomic replicon infected in human HuH7 cells assessed as reduction in viral RNA level by qRT-PCR analysis; type: functional, organism-based, Hepacivirus hominis; conditions: isolate Con1, Huh-7
How it was run: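 Huh-7 cells carrying a subgenomic Con1 HCV replicon (neomycin phosphotransferase, kept under 0.25 mg/ml G418) were exposed to serially diluted compound in DMEM with 2% FBS and 0.5% DMSO, without G418, at 37 °C. Total RNA was extracted and HCV RNA copies were measured by multiplex QRT-PCR (Taqman). EC50 was obtained by 4-parameter curve fit.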

[7] = Cytotoxicity against human HuH7 cells infected with HCV con1 subgenomic replicon assessed as reduction in cell viability measured after 3 days by CellTiter-blue cell viability assay; type: cell-based, Huh-7
How it was run: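 Run in the replicon-bearing Huh-7 cells under the same settings as the antiviral read (DMEM, 2% FBS, 0.5% DMSO, no G418, 37 °C). After 3 days of treatment, viability was read with CellTiter-Blue and CC50 was derived by curve fitting.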

[8] = Cytotoxicity against human U937 cells incubated for 8 days by cellTiter-Glo assay; type: cell-based, U-937; how it was run: as §1
[9] = Prodrug activation in human hepatocytes assessed as nucleoside monophosphate metabolite formation per million cells incubated for 24 hrs; type: ADME, cell-based, Hepatocyte
How it was run: (§2)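 Primary human hepatocytes (1.5-2 million cells/well) acclimated overnight at 37 °C, 5% CO2, then incubated 24 h with 50 μM extracellular compound. Cells washed with cold 0.9% NaCl and lysed in 70/30 methanol/water. Extract dried and reconstituted, then analysed by LC-MS/MS with an internal standard; reported as pmol per million cells.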

[10] = Prodrug activation in Beagle dog assessed as [[(2S,3S,4R,5R)-5-(2-amino-6-oxo-1H-purin-9-yl)-2,4-difluoro-3-hydroxy-4-methyl-tetrahydrofuran-2-yl]methoxy-hydroxy-phosphoryl]phosphono hydrogen phosphate metabolite formation in liver at 9.69 mg/kg, po measured at 4 hrs post dose by LC-MS/MS analysis; type: ADME, organism-based, Canis lupus familiaris; conditions: in vivo
How it was run: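 Male non-naïve beagle dogs (n=2 per time point), fasted overnight, single oral dose of 9.69 mg/kg (5 mg/kg parent nucleoside equivalent) as a solution in 40% PEG400 in water. Animals anesthetized with pentobarbital before liver collection. Liver NTP measured by negative-ion LC-MS/MS against standards spiked into blank liver homogenate.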

[11] = Prodrug activation in human hepatocytes assessed as [[(2S,3S,4R,5R)-5-(2-amino-6-oxo-1H-purin-9-yl)-2,4-difluoro-3-hydroxy-4-methyl-tetrahydrofuran-2-yl]methoxy-hydroxy-phosphoryl]phosphono hydrogen phosphate metabolite formation per million cells at 50 uM incubated for 24 hrs by LC-MS/MS analysis; type: ADME, cell-based, Hepatocyte; how it was run: as §2
Homo sapiens = species: Homo sapiens; test: Substrate activity at human mitochondrial RNA polymerase assessed as nucleotide incorporation into RNA at 100 uM using [33P]-labeled 5'-UUUUGCCGCGCC-3' and 3'-CGGCGCGGCACGTAAGGG-5' RNA/DNA primer/template by polyacrylamide gel electrophoresis method
How it was run: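 Single-turnover conditions: 100 nM 33P-labelled RNA/DNA primer/template with 320 nM human mitochondrial RNA polymerase in excess. Each NTP was tested at 100 μM. ATP, UTP and CTP gauged misincorporation opposite the templating CMP. Products were run on 22.5% TBE-urea sequencing gels and bands quantified by phosphorimager.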

DNA polymerase gamma = test: Inhibition of human DNA polymerase gamma at 100 uM using calf DNA as substrate by microbeta scintillation counting method relative to control; conditions: human DNA polymerase gamma enzyme, probe calf DNA
How it was run: (§3)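 Activated calf thymus DNA served as template for each polymerase, in 50 mM Tris-HCl pH 8.0, 60 mM KCl, 5 mM MgCl2 and 4 mM DTT with 2 μM each of dCTP, dATP and dGTP plus 2.5 μCi 3H-dTTP. Test NTP was at 100 μM. DNA products were precipitated with 20% TCA and counted by microplate scintillation. Results are reported as percent inhibition with standard deviation.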

[12] = Inhibition of RNA polymerase 2 in human HeLa cell nuclear extract assessed as reduction in RNA transcription by polyacrylamide gel electrophoresis method; type: cell-based
How it was run: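 In vitro transcription used HeLa cell nuclear extract. RNA products were resolved on 6% TBE-urea polyacrylamide gels.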

DNA polymerase beta = DNA polymerase beta (Homo sapiens, UniProt P06746); test: Inhibition of human DNA polymerase beta at 100 uM using calf DNA as substrate by microbeta scintillation counting method relative to control; conditions: human DNA polymerase beta enzyme, probe calf DNA; how it was run: as §3
DNA polymerase alpha = molecular target: T1, DNA polymerase alpha (Homo sapiens, UniProt P09884); test: Inhibition of human DNA polymerase alpha at 100 uM using calf DNA as substrate by microbeta scintillation counting method relative to control; conditions: human DNA polymerase alpha enzyme, probe calf DNA; how it was run: as §3
T1 sequence (P09884 whole entry): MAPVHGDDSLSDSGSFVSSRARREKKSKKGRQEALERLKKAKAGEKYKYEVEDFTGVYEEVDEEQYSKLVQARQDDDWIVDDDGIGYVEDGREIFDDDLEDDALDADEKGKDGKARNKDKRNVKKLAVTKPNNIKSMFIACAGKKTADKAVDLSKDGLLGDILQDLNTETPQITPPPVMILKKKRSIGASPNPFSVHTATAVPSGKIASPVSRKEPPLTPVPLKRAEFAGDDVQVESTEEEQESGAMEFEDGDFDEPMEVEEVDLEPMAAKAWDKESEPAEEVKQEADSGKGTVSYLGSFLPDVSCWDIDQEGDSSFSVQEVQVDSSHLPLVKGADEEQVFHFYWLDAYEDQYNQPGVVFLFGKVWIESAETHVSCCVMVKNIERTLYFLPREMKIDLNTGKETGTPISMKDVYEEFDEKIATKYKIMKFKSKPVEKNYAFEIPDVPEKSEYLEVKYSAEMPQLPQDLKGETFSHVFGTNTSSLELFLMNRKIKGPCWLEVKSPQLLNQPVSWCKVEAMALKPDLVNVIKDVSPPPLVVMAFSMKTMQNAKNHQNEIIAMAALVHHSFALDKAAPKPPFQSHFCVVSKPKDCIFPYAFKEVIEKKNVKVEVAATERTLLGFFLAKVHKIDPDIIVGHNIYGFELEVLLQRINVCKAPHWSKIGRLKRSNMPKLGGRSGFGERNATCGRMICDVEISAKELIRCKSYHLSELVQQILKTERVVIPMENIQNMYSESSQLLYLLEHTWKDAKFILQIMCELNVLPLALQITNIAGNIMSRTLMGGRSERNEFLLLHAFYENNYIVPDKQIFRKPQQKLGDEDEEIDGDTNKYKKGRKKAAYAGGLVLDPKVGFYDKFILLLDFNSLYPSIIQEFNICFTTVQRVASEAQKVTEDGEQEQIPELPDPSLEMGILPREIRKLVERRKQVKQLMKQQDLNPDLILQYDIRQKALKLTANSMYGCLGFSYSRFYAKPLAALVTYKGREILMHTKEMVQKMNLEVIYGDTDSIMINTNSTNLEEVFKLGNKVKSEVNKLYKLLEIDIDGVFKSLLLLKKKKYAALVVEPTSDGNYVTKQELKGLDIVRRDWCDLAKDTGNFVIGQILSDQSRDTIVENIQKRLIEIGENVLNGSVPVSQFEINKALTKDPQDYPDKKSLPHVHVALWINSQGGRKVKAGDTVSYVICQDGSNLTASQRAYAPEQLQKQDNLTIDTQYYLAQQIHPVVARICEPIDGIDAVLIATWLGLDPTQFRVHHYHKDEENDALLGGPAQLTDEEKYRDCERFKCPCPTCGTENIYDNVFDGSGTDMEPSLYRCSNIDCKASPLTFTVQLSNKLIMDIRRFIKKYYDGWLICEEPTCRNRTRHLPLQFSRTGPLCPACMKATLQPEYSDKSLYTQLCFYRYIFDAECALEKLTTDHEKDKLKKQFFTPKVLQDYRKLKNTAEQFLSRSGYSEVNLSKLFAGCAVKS

[13] = molecular target: RNA-directed RNA polymerase (Hepacivirus hominis) (UniProt O39930); test: Inhibition of HCV NS5B RNA-dependent RNA polymerase 10-mer elongation complex assessed as chain termination of RNA synthesis by measuring reduction in 11-mer RNA product formation at 100 uM incubated for 1 min by polyacrylamide gel based method
Chain of RNA-directed RNA polymerase (Hepacivirus hominis) (O39930 1-591): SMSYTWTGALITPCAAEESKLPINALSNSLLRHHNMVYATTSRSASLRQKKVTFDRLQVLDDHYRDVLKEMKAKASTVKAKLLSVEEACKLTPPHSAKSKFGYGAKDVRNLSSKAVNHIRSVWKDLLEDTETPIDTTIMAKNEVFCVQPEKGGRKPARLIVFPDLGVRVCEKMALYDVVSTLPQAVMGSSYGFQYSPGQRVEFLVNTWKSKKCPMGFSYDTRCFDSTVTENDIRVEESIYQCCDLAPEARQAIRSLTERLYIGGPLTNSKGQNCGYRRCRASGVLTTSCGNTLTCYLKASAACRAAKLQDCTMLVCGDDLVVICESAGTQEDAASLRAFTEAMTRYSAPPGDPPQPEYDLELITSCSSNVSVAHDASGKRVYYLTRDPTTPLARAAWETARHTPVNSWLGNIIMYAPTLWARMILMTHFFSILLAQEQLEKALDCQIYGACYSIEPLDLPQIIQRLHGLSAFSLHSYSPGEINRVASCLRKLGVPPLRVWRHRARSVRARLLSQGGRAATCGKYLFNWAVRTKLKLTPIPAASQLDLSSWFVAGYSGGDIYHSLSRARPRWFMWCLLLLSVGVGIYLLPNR
How it was run: (§4)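 The NS5B elongation complex was built from 6.5 μM NS5B, 20 μM pGG, 20 μM 20-nt RNA template, 25 μM ATP and 12.5 μM GTP (pH 7.0 buffer, 2 h, 30 °C), giving a 9-mer. It was extended to a 10-mer with 33P-CTP for 30 s, then pelleted, washed and resuspended. The complex was elongated with 100 μM of each NTP in 40 mM Tris pH 7.4, 150 mM NaCl, 2 mM MgCl2 and 5 mM DTT for 1 min at 30 °C. Products were resolved on 22.5% urea PAGE and quantified by phosphorimager.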

[14] = molecular target: RNA-directed RNA polymerase (Hepacivirus hominis) (UniProt O39930); test: Inhibition of HCV NS5B RNA-dependent RNA polymerase 10-mer elongation complex assessed as chain termination of RNA synthesis by measuring reduction in 20-mer RNA product formation at 100 uM incubated for 1 min in presence of UTP and ATP by polyacrylamide gel based method; how it was run: as §4
[15] = molecular target: RNA-directed RNA polymerase (Hepacivirus hominis, UniProt O39930); test: Inhibition of HCV NS5B RNA-dependent RNA polymerase activity assessed as reduction in radiolabeled ribonucleotide monophosphates incorporation into RNA using cIRES template measured after 2 hrs by microscintillation counting method
Chain of RNA-directed RNA polymerase (O39930 whole entry): as the sequence (O39930 1-591) above
How it was run: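 Reactions contained 100 nM NS5B, 50 nM cIRES RNA template, 1 μM tritiated CTP, 1 μM ATP, 1 μM GTP and 0.5 μM UTP in 40 mM Tris-HCl pH 8.0, 20 mM NaCl, 3 mM DTT and 4 mM MgCl2, with serially diluted inhibitor. Incubation was 2 h at 30 °C, then TCA precipitation and scintillation counting of acid-insoluble RNA. Values are the mean of n ≥ 2 determinations.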

| Activity (Homo sapiens) | inhibition at 100 µM (DNA polymerase gamma) | IC50 [12] | inhibition at 100 µM (DNA polymerase beta) | inhibition at 100 µM (DNA polymerase alpha) | inhibition [13] | inhibition [14] | IC50 [15] | SMILES | CC50 at 192 h [1] | CC50 at 192 h [2] | selectivity ratio [3] | CC50 at 192 h [4] | CC50 at 192 h [5] | CC50 at 192 h [6] | EC50 (Hepatitis C virus) | CC50 at 72 h [7] | CC50 at 192 h [8] | Drug metabolism [9] | Drug metabolism [10] | Drug metabolism [11] |
| --- | --- | --- | --- | --- | --- | --- | --- | --- | --- | --- | --- | --- | --- | --- | --- | --- | --- | --- | --- | --- |
|  |  |  |  |  |  |  |  | CCOc1nc(N)nc2c1ncn2[C@@H]1O[C@H](COP(=O)(N[C@@H](C)C(=O)OCC(C)(C)C)Oc2cccc3ccccc23)[C@@H](O)[C@@]1(C)O (some centres undefined) | 13.4 µM | 350 nM | 47.1 | 960 nM | 7.8 µM | 1500 nM | 348 nM | 16.4 µM | 170 nM |  |  |  |
|  |  |  |  |  |  |  |  | CCOc1nc(N)nc2c1ncn2[C@@H]1O[C@](F)(CO[P@@](=O)(N[C@@H](C)C(=O)OC(C)C)Oc2ccccc2)[C@@H](O)[C@@]1(C)F |  |  | > 20000 |  |  |  | 5 nM | > 100 µM |  | 105 pmol | 22.3 µM | 321 pmol |
|  |  |  |  |  |  |  |  | CCOc1nc(N)nc2c1ncn2[C@@H]1O[C@](F)(CO[P@](=O)(N[C@@H](C)C(=O)OC(C)C)Oc2ccccc2)[C@@H](O)[C@@]1(C)F |  |  | > 1700 |  |  |  | 57 nM | > 100 µM |  | 67.1 pmol | 6.33 µM | 174 pmol |
| inactive | 29.8% | > 100 µM | 16.3% | 73.2% | inactive | Active | 160 nM | C[C@]1(F)[C@H](n2cnc3c(=O)[nH]c(N)nc32)O[C@](F)(COP(=O)(O)OP(=O)(O)OP(=O)(O)O)[C@H]1O |  |  |  |  |  |  |  |  |  |  |  |  |

From ChEMBL document CHEMBL4622986, “Synthesis and Anti-HCV Activity of Sugar-Modified Guanosine Analogues: Discovery of AL-611 as an HCV NS5B Polymerase Inhibitor for the Treatment of Chronic Hepatitis C” (J Med Chem, 2020)
